Data as given in ChEMBL document CHEMBL1158487, “Small molecule chloropyramine hydrochloride (C4) targets the binding site of focal adhesion kinase and vascular endothelial growth factor receptor 3 and suppresses breast cancer growth in vivo” (J Med Chem, 2009).
pIC50: −log10 of the molar value. The source made the active and inactive calls. The calls are words filed in the database; no cut-off is given here.

What was measured:
MCF7 [1] = experiment: Induction of apoptosis in human MCF7 cells assessed as procaspase 8 activation after 48 hrs; type: functional, cell-based
[2] = biological target: Vascular endothelial growth factor receptor 3 (Homo sapiens) (UniProt P35916); experiment: Inhibition of VEGFR3 phosphorylation in human MCF7 cells expressing VEGFR3 assessed as complete dephosphorylation at Tyr1063/1068 activation loop after 24 hrs by Western blotting; type: cell-based
MCF7 [3] = experiment: Induction of apoptosis in human MCF7 cells assessed as PARP degradation after 48 hrs; type: functional, cell-based
BT-474 [4] = experiment: Relocalization of FAK-VEGFR3 complex from cytoplasm to nucleus in human BT474 cells at 10 uM after 24 hrs by confocal microscopy; type: functional, cell-based
Outline: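 BT474 cells given DMSO or 10 µM compound for 24 h, dual-immunostained for FAK (Alexa Fluor 488) and VEGFR-3 (Alexa Fluor 546), imaged by confocal microscopy; percentage of colocalized FAK/VEGFR-3 molecules derived by scatter-plot analysis.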

[5] = biological target: Vascular endothelial growth factor receptor 3 (Homo sapiens) (UniProt P35916); experiment: Inhibition of VEGFR3 phosphorylation in human BT474 cells assessed as partial dephosphorylation at Tyr1063/1068 activation loop at 1 to 10 uM by Western blotting; type: cell-based; details: BT-474, TDE = time-dependent effect
[6] = biological target: Vascular endothelial growth factor receptor 3 (Homo sapiens) (UniProt P35916); experiment: Inhibition of VEGFR3 phosphorylation in human MCF7 cells expressing VEGFR3 assessed as partial dephosphorylation at Tyr1063/1068 activation loop after 24 hrs by Western blotting; type: cell-based
[7] = biological target: Vascular endothelial growth factor receptor 3 (Homo sapiens) (UniProt P35916); experiment: Inhibition of VEGFR3 phosphorylation in human BT474 cells assessed as complete dephosphorylation at Tyr1063/1068 activation loop at 10 uM by Western blotting; type: cell-based; details: BT-474
Outline: (§1)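 BT474 cells were exposed for 24 h to increasing doses (1 and 10 µM). Western blots of lysates were probed with a phospho-specific VEGFR-3 antibody for Tyr1063/1068 in the kinase activation loop.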

MDA-MB-231 = experiment: Cytotoxicity against human MDA-MB-231 cells after 72 hrs by MTS assay; type: functional, cell-based; details: MDA-MB-231, 72 h
Outline: (§2)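 MTS viability assay, read as mitochondrial dehydrogenase activity of metabolically active cells. Cells were seeded at 5.0 × 10^3 per well and attached overnight. Fresh medium with or without compound was added, followed by 72 h exposure at increasing concentrations. Error shown as ±SEM.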

BT-474 [8] = experiment: Cytotoxicity against human BT474 cells assessed as cell viability at 100 uM by MTS assay; type: functional, cell-based
Outline: (§3)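 MTS cell survival assay. Cells were plated at 5.0 × 10^3 per well and allowed to attach overnight, then given fresh medium with or without compound for the designated time. Absorbance was read per the kit protocol. Mean ± SEM of three or more independent experiments.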

BT-474 [9] = experiment: Induction of apoptosis in human BT474 cells at 10 uM by TUNEL assay; type: functional
MCF7 [10] = experiment: Cytotoxicity against human MCF7 cells assessed as cell viability at 10 uM after 48 hrs by MTS assay; type: functional
Outline: (§4)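 Viability measured by MTS after 48 h exposure. Cells were seeded at 5.0 × 10^3 per well and attached overnight before compound-containing medium was added. BT474 is a […] subclone grown in RPMI-1640 with 10% FBS and 250 µg/ml insulin. MCF7 stable clones carried either empty pcDNA3 or VEGFR-3. Mean ± SEM, ≥3 experiments, two-tailed t test.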

MCF7 [11] = experiment: Induction of apoptosis in human MCF7 cells at 10 uM after 48 hrs by TUNEL assay; type: functional
[12] = biological target: Vascular endothelial growth factor receptor 3 (Homo sapiens) (UniProt P35916); experiment: Inhibition of VEGFR3 phosphorylation in human BT474 cells assessed as complete dephosphorylation at Tyr1063/1068 activation loop at 1 to 10 uM by Western blotting; type: cell-based; details: BT-474, TDE = time-dependent effect; outline: as §1
MCF7 [13] = experiment: Decrease in colocalization of FAK-VEGFR3 complex in human MCF7 cells expressing VEGFR3 at 10 uM after 24 hrs by confocal microscopy; type: functional; parameters: scale not given: the % may be the effect or the level left
Outline: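 Cells were treated for 24 h with DMSO or 10 µM compound, then dual-immunostained for FAK (Alexa Fluor 488) together with VEGFR-3 or paxillin (Alexa Fluor 546). Confocal microscopy with scatter-plot analysis gave the percentage of colocalized molecules.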

BT-474 [14] = experiment: Cytotoxicity against human BT474 cells assessed as reduction in viability at 1 uM after 48 hrs by MTS assay; type: functional; outline: as §4
[15] = biological target: Vascular endothelial growth factor receptor 3 (Homo sapiens) (UniProt P35916); experiment: Inhibition of VEGFR3 phosphorylation in human BT474 cells assessed as complete dephosphorylation at Tyr1063/1068 activation loop after 24 hrs by Western blotting; type: cell-based; details: BT-474; outline: as §1
[16] = biological target: Vascular endothelial growth factor receptor 3 (Homo sapiens) (UniProt P35916); experiment: Inhibition of VEGFR3 phosphorylation in human MCF7 cells expressing VEGFR3 assessed as partial dephosphorylation at Tyr1063/1068 activation loop at 1 to 10 uM by Western blotting; type: cell-based; details: TDE = time-dependent effect
MCF7 [17] = experiment: Cytotoxicity against human MCF7 cells expressing VEGFR3 assessed as cell viability at 1 uM after 48 hrs by MTS assay; type: functional, cell-based; outline: as §4
MCF7 [18] = experiment: Induction of apoptosis in human MCF7 cells expressing VEGFR3 after 48 hrs by TUNEL assay; type: functional, cell-based
[19] = Cytotoxicity against human MCF10A cells assessed as cell viability at 100 uM by MTS assay; type: cell-based; details: mcf-10a; outline: as §3
BT-474 [20] = experiment: Induction of apoptosis in human BT474 cells assessed as procaspase 8 activation after 48 hrs; type: functional, cell-based
BT-474 [21] = experiment: Induction of apoptosis in human BT474 cells assessed as PARP degradation after 48 hrs; type: functional, cell-based
MCF7 [22] = experiment: Induction of apoptosis in human MCF7 cells expressing VEGFR3 at 10 uM after 48 hrs by TUNEL assay; type: functional
BT-474 [23] = experiment: Cytotoxicity against human BT474 cells after 72 hrs by MTS assay; type: functional, cell-based; details: BT-474, 72 h; outline: as §2
[24] = biological target: Focal adhesion kinase 1 (Homo sapiens) (UniProt Q05397); experiment: Inhibition of FAK phosphorylation in human BT474 cells assessed as decrease in total phosphorylation at 10 uM after 24 hrs by immunoprecipitation technique; type: cell-based; details: BT-474
Outline: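 MCF7-VEGFR-3 and BT474 cells were treated for 24 h at 10 µM or 1 µM. FAK was immunoprecipitated and blotted with anti-phosphotyrosine antibody 4G10 to assess total FAK tyrosine phosphorylation.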

MCF7 [25] = experiment: Antitumor activity against human MCF7 cells expressing VEGFR3 xenografted in nude-foxn1nu mouse assessed as reduction in tumor growth at 60 mg/kg, ip qd administered day after injection of cells after 21 days relative to control; type: functional; parameters: scale not given: the % may be the effect or the level left; details: route intraperitoneal
Outline: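 Female 5–6-week hsd:athymic nude-foxn1nu mice (5 per group) were given 2–5 × 10^6 MCF7-VEGFR-3 cells per 200 µl subcutaneously in the right flank. From the next day they received 60 mg/kg ip once daily or PBS vehicle for 21 days. Tumours were measured thrice weekly (volume = length × width² × 0.5), then excised and weighed at sacrifice.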

BT-474 [26] = experiment: Antitumor activity against human BT474 cells xenografted in nude-foxn1nu mouse assessed as reduction in tumor growth at 10 mg/kg, ip qd administered day after injection of cells after 14 days relative to control; type: functional; parameters: scale not given: the % may be the effect or the level left; details: route intraperitoneal
Outline: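 Female 5–6-week hsd:athymic nude-foxn1nu mice (5 per group) received 2–5 × 10^6 BT474 cells per 200 µl subcutaneously in the right flank. Dosing at 10 mg/kg ip once daily began the next day. Tumours were measured thrice weekly, with volume = length × width² × 0.5. The study ended at 14 days against a vehicle group.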

MCF7 [27] = experiment: Cytotoxicity against human MCF7 cells assessed as cell viability at 1 uM after 48 hrs by MTS assay; type: functional, cell-based; outline: as §4
MCF7 [28] = experiment: Antiproliferative activity against human MCF7 cells at 10 uM after 48 hrs by BrdU incorporation assay; type: functional, cell-based
Outline: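 Cells plated at 2.5 × 10^3 per well and allowed to attach overnight. Fresh growth medium with or without compound was added along with BrdU labelling reagent, and cells were incubated for the set time. BrdU incorporation was then read with a kit per the manufacturer. Data are mean ± SEM of three or more independent experiments, compared by two-tailed Student's t test.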

Sequence of Vascular endothelial growth factor receptor 3 (Homo sapiens) (P35916 whole entry): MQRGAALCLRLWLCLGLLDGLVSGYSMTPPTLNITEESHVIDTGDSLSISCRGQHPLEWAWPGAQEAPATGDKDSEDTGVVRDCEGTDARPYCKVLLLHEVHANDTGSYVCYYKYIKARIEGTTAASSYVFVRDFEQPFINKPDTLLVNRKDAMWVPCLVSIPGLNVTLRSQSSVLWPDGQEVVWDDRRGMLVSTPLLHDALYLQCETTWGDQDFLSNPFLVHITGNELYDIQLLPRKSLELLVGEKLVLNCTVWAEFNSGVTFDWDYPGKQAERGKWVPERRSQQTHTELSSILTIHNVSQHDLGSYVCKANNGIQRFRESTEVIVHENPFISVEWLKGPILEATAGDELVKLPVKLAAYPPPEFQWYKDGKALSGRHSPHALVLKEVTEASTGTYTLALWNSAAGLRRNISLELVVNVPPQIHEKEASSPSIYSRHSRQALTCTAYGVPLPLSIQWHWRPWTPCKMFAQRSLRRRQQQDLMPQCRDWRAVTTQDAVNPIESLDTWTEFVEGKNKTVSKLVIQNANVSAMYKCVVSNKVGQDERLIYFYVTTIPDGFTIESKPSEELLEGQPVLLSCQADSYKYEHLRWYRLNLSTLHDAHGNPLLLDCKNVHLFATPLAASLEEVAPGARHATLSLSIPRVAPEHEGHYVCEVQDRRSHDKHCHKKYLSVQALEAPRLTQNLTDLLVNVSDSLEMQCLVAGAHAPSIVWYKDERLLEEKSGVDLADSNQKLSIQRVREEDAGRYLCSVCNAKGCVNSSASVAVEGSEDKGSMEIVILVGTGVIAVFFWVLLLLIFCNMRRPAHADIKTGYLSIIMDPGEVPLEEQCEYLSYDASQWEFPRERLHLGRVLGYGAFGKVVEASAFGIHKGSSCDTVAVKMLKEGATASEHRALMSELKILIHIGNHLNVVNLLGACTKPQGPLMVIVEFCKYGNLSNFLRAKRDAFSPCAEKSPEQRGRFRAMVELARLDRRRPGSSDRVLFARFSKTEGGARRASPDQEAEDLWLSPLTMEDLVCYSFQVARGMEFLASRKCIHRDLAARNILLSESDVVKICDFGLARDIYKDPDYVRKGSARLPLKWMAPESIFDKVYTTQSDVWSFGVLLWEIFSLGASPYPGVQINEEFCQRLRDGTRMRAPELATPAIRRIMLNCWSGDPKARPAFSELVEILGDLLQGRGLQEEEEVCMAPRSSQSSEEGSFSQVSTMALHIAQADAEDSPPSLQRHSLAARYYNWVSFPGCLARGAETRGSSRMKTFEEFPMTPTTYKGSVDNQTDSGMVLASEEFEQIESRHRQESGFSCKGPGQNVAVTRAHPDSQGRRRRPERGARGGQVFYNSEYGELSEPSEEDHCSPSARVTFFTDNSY
Sequence of Focal adhesion kinase 1 (Homo sapiens) (Q05397 2-1052 limits assumed): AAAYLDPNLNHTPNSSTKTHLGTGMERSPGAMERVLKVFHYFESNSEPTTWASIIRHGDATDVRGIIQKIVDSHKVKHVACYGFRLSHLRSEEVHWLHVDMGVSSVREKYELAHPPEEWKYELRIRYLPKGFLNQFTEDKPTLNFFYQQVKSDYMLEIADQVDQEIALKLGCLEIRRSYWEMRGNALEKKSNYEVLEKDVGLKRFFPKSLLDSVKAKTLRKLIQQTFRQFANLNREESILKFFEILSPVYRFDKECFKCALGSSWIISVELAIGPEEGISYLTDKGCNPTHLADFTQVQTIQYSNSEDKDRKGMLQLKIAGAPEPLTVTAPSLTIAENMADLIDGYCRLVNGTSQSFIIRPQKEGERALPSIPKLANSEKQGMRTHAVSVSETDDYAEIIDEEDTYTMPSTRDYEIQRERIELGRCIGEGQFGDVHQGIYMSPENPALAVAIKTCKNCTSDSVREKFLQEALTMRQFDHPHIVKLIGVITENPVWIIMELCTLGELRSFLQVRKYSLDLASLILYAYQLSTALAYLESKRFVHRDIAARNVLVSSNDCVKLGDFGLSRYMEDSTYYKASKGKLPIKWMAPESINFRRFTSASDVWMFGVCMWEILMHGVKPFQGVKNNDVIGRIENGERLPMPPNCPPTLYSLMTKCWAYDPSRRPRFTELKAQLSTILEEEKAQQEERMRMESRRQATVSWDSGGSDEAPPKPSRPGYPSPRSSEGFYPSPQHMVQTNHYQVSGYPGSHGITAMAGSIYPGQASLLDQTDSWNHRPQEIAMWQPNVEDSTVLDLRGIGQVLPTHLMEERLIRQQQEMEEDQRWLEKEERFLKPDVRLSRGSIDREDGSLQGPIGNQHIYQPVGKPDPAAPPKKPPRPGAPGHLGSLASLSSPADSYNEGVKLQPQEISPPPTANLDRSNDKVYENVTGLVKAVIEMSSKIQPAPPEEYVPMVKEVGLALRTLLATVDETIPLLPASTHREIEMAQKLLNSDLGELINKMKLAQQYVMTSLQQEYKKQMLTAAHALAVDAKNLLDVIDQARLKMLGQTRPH

Activity [2]: Dose-dependent effect | Activity [5]: tde | Activity [6]: Dose-dependent effect | Activity [7]: Active | Activity [12]: tde | Activity [15]: Dose-dependent effect | Activity [16]: tde | Activity [24]: Active
Compound: CN(C)CCN(Cc1ccc(Cl)cc1)c1ccccn1.Cl [CHLORPYRAMIN HYDROCHLORIDE]
Activity (MCF7 [1]): Dose-dependent effect | Activity (MCF7 [3]): Dose-dependent effect | Activity (BT-474 [4]): Active | pIC50 (MDA-MB-231): 6.00 | Activity (BT-474 [8]): Active | Activity (BT-474 [9]): 60% | fold change (FC) (MCF7 [10]): 2 | Activity (MCF7 [11]): 18% | Activity (MCF7 [13]): 29% | Activity (BT-474 [14]): 40% | Activity (MCF7 [17]): Active | Activity (MCF7 [18]): Dose-dependent effect | Activity [19]: Active | Activity (BT-474 [20]): Dose-dependent effect | Activity (BT-474 [21]): Dose-dependent effect | Activity (MCF7 [22]): 76% | pIC50 (BT-474 [23]): 6.00 | Activity (MCF7 [25]): 20% | Activity (BT-474 [26]): 20% | Activity (MCF7 [27]): Active | Activity (MCF7 [28]): inactive
